Hits are enriched below; roughly 1.2% of the tested compounds scored in any of these assays.
GalR3 antag: GalR3 antagonists in HEK293 cells, primary screen, cell-based, fluorescence readout | HEK293 GalR3-CNG cAMP membrane potential fluorescence; galR3 body fused to GalR1 C-terminus | inhibition, % at 3 µM | actives 0.44% (n = 360,000) | AID 651719, 2012;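 active = inhibition above the screen-wide average plus 3 SD, cut at about 13% in these data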;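 note: forskolin and galanin both at EC90 stimulate the cells; cAMP rise reported by CNG channel membrane potential dye signal; 0% = forskolin plus galanin with DMSO and 100% = forskolin alone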
ASAP1 GAP inh: inhibitors of human ASAP1 ArfGAP activity, primary screen, biochemical, fluorescence polarization; Arf-GAP with SH3 domain, ANK repeat and PH domain-containing protein 1 (Homo sapiens), …; ASAP1-stimulated ARF1 GTP hydrolysis, GDP FP detection; inhibition, % at 16.5 µM; actives 0.19% (n = 360,000); AID 624377, 2012; in the data active = inhibition above about 25%;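 note: 0% = vehicle with enzyme and substrate and 100% = no enzyme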
ARFGAP1 inh: inhibitors of rat ARFGAP1 GAP activity, primary screen, biochemical, fluorescence polarization, GDP tracer; actives 0.26% (n = 360,000); ADP-ribosylation factor GTPase-activating protein 1 (Rattus norvegicus), Q62848; Arfgap1-stimulated ARF1 GTP hydrolysis, GDP FP detection; inhibition, % at 16.5 µM; AID 651572, 2012;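 active = inhibition above a per-plate limit, mean inhibition of low control wells plus 3 SD, cut at about 25% in these data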;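 note: 0% = DMSO wells with enzyme and 100% = wells lacking Arfgap1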
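Assay system: purified rat His6-Arfgap1 residues 1-136 (GAP domain); Reagent: human Δ17 ARF1 bound to GTP; Dosing: 16.5 µM single point, 1.26% DMSO; Times: GTP hydrolysis reaction 2 h at 25 °C; Signal: FP, GDP Alexa 633 tracer displaced from anti-GDP antibody, 620/688 nm; Measure: % inhibition from polarization.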
Rin1-Abl PPI inh: inhibitors of Rin1-Abl protein binding, primary screen, biochemical, TR-FRET; actives 0.4% (n = 360,000); inhibition, % at 7.35 µM; in the data active = inhibition above about 5%, passing the limit was not always enough
Target sequence (P00519 whole entry, looked up): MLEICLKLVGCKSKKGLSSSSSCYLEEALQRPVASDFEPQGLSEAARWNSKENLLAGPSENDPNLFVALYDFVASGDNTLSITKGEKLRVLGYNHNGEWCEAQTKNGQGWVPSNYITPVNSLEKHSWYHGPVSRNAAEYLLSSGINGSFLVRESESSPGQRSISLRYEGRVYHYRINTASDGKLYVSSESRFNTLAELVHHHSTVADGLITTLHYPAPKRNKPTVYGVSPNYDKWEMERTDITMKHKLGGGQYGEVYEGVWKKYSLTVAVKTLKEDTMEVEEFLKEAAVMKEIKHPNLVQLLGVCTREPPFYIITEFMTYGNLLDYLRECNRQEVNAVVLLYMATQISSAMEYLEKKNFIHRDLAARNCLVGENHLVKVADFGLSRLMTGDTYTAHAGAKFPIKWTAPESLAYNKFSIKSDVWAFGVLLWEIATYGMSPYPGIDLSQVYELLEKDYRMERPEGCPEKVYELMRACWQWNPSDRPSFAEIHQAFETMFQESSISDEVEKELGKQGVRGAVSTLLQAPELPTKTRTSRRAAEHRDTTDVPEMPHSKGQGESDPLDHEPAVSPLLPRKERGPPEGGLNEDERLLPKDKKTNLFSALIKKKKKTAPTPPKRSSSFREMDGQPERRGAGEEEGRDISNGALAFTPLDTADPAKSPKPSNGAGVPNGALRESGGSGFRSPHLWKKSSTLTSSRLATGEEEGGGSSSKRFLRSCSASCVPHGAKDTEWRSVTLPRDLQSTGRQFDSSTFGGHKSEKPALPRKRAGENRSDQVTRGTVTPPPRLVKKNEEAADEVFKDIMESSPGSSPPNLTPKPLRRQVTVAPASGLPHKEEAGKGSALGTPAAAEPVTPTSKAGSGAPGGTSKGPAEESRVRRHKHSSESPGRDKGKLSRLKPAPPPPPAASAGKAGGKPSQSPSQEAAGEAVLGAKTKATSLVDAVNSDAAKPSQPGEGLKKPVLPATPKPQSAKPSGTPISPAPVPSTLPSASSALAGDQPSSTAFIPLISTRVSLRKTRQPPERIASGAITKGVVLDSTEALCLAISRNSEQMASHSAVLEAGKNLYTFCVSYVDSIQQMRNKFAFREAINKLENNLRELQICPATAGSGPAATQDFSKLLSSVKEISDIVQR
Target sequence (Q13671 whole entry, looked up): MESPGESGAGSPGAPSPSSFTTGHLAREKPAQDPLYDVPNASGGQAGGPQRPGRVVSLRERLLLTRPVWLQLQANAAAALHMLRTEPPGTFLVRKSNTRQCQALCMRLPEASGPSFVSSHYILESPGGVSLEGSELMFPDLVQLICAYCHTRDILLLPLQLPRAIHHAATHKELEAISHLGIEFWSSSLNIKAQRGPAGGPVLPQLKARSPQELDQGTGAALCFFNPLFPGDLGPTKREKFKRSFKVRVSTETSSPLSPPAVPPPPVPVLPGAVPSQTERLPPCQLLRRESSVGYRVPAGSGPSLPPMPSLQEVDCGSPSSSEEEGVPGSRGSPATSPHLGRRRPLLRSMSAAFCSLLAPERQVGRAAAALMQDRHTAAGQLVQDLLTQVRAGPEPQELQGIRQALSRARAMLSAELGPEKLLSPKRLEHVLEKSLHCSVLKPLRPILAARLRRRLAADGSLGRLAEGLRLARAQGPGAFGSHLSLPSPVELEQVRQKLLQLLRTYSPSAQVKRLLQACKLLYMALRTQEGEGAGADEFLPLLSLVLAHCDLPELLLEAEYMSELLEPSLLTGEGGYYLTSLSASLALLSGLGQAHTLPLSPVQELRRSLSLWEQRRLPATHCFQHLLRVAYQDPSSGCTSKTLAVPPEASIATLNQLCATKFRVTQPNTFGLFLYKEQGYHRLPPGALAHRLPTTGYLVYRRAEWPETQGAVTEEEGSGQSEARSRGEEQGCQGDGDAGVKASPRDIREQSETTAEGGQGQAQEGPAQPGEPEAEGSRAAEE
ASAP1 inh confirm: ASAP1 GAP activity inhibitors, confirmation, biochemical, fluorescence polarization, human, triplicate; AID 624431, 2012; ASAP1-stimulated Arf1 GTPase, GDP fluorescence polarization; inhibition, % at 16.5 µM; actives 37% (n = 620); shares compounds with ASAP1 GAP inh;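 active = mean inhibition over triplicates exceeds the hit threshold derived for the earlier primary screening run, cut at about 25% in these data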
Starred values were filed as active, the others as inactive; / = no result shown.

SMILES	GalR3 antag	ASAP1 GAP inh	ARFGAP1 inh	Rin1-Abl PPI inh	ASAP1 inh confirm
Cc1cc(N2CCN(C)CC2)nc2ccc(NC(=O)c3ccc4c(c3)OCO4)cc12	1.9	3.5	4.9	-4.1	/
CC(C)C[C@H](NC(=O)c1cccs1)C(=O)N1CCC[C@H]1C(=O)NCc1ccccc1	-6.4	-1.1	13.0	/	/
O=C(Nc1ccc(Br)cc1)c1cc(-c2ccncc2)nc2ccccc12	-8.0	29.4*	16.7	1.1	15.5
CCOC(=O)NC(NCC(O)c1ccccc1)(C(F)(F)F)C(F)(F)F (stereo not given)	-2.9	3.6	3.2	-2.6	/
CC(=O)O[C@H]1C=C[C@@H](C#Cc2ccc(C(C)(C)C)cc2)O[C@@H]1COC(=O)Nc1ccccc1	-3.4	-1.5	-0.5	/	/
CC1=NN(c2ccccc2)C(=O)C1N=Nc1cccc(O)c1 (stereo not given)	-1.3	29.4*	-2.0	-1.4	10.4
C=CCNc1nc(NCCOc2ccccc2Cl)c2sc(-c3ccccc3)cc2n1	-5.9	18.7	13.0	-5.4	/
O=C1C(Cl)=C(NCCc2ccccc2)C(=O)c2ccccc21	4.5	29.6*	18.5	-6.8	6.1
CC1(C)SC(=S)N(/N=C/c2ccc(O)cc2)C1N(O)C(=O)Nc1ccc([N+](=O)[O-])cc1 (stereo not given)	-5.8	24.9*	0.3	-1.8	15.5
COc1ccc(/C=C/C(=O)OCC(=O)Nc2nnc(-c3ccccc3)o2)c(OC)c1	-4.1	-3.1	-5.1	-0.6	/
N#Cc1cc2ccc(N3CCOCC3)cc2cc1C#N	-9.4	29.5*	4.4	-1.4	5.6
O=C(c1ccc(S(=O)(=O)N2CCCCCC2)cc1)N1CCN(Cc2ccccc2)CC1	-6.4	-12.4	12.3	-0.8	/
O=C(N[C@H](C(=O)N1CCC[C@H]1C(=O)NCCc1ccccc1Cl)c1ccccc1)C1CCCC1	-2.7	7.7	13.3	/	/
CCOC(=O)Cc1csc(NC(=O)Cc2ccccc2)n1	-5.0	-1.2	-3.1	-0.4	/
COC(=O)C1=C(C)N(Cc2ccccc2C(F)(F)F)C(=NCc2ccccc2)NC1c1ccc(Cl)cc1 (stereo not given)	-4.7	-0.3	11.1	/	/
CCOc1cc(/C=C2/NC(=S)NC2=O)ccc1OCc1ccc([N+](=O)[O-])cc1	4.2	28.5*	1.6	-1.1	12.6
C[C@H](CO)N1C[C@H](C)[C@H](CN(C)C(=O)Nc2ccc(F)cc2)Oc2c(NC(=O)c3ccc(-c4nccs4)cc3)cccc2C1=O	-5.9	31.3*	6.3	5.9	9.8
COc1ccc(NC(=O)c2cc3c(-c4ccc(OC)c(OC)c4)nn(C)c3s2)cc1OC	1.1	32.0*	5.1	-6.0	57.7*
CCC(=O)NC(c1cccs1)c1cc([N+](=O)[O-])c2cccnc2c1OC (stereo not given)	3.5	43.1*	23.4	-10.0	13.5
COC(=O)CCCC1=CC2=CC(=O)C(C)(OC(=O)c3cccs3)C(=O)C2=CN1Cc1ccco1 (stereo not given)	-4.1	24.9*	-6.2	-0.8	4.4
O=C(O)C(Cc1ccccc1)N1C(=O)/C(=C/C=C/c2ccco2)SC1=S (stereo not given)	-2.8	0.1	-38.0	7.0	/
COc1ccc(NC(=O)C2=CC(c3ccc(C)cc3)=NS(=O)(=O)N2C)cc1OC	/	25.1*	2.7	-0.9	13.3
CC(=O)c1ccc(S(=O)(=O)NCC(=O)N2CCN(C/C=C/c3ccccc3)CC2)cc1	-4.0	28.3*	-2.5	4.8	0.7
C=CCn1cnnc1SCC(=O)NCC1COc2ccccc2O1 (stereo not given)	0.0	30.9*	3.4	4.5	9.1
Cc1ccc2oc(=O)c3cnn(CC(=O)N(CCC(C)C)Cc4ccco4)c3c2c1	/	-0.5	-8.1	-1.2	/
Cc1cc(OCC(=O)NC2CC(C)(C)NC(C)(C)C2)c2c(C)c(C)c(=O)oc2c1	-1.4	-1.4	-7.2	-0.8	/
CCCCN(Cc1ccco1)C(=O)Cn1ncc2c(=O)oc3ccc(C)cc3c21	/	29.9*	15.2	-1.0	33.0*

Bioassay records from PubChem.
